Several values for one entry are separate records, joined by “and”; a condition that tells them apart may be missing. Equal values may be shown once.
Columns and labels:
[1] = species: Canis familiaris; assay: In vitro electrophysiological evaluation in canine cardiac Purkinje fibres reported as percent change Vmax at 10 uM at concentration range of 1-100 uM; Minimal (<10% decrease or increase in Vmax).; format: functional, organism-based; conditions: Canis lupus familiaris, Purkinje fiber
Summary of the method: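 Canine cardiac Purkinje fibers, intracellular recording, paced at a basic cycle length of 1 s. APD95 and Vmax are recorded together across cumulative concentrations. Compound is a 10 mM aqueous stock diluted into Tyrode's solution. Each fiber is used once as its own control. Readouts are percent change from control at 10 μM, and the maximum change with the concentration where it occurred.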

[2] = species: Canis familiaris; assay: In vitro electrophysiological evaluation in canine cardiac ventricular muscle reported as % change for conduction time(CT) at 0.1-100 uM concentration range; Minimal (<10% decrease or increase inCT).; format: functional, Canis lupus familiaris, Muscle tissue
Summary of the method: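 Canine right ventricular/papillary muscle strips in oxygenated Tyrode's, extracellular extra-stimulus conduction-interval method. FRP and CT are read from conduction-interval curves before and during rising concentrations. Compound is a 10 mM aqueous stock diluted into Tyrode's. Each strip is used once as its own control. Readouts are percent change from control at 10 μM, plus the maximum change with its concentration.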

[3] = species: Canis familiaris; assay: In vitro electrophysiological evaluation in canine cardiac Purkinje fibres reported as % change for action potential duration at 10 uM at 1-100 uM concentration range; format: functional, Canis lupus familiaris, Purkinje fiber
Summary of the method: (§1)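 Canine cardiac Purkinje fibres, intracellular microelectrode recording, paced at a basic cycle length of 1 s. APD95 and Vmax read simultaneously. Compound: 10 mM stock in deionized water, diluted into Tyrode's solution, tested over the stated concentration range. Each fibre used once as its own control. Result is % change from control, given at 10 µM or as the maximum with its concentration. M = <10% decrease or an increase in Vmax.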

[4] = species: Canis familiaris; assay: In vitro electrophysiological evaluation in canine cardiac Purkinje fibres reported as % change for action potential duration at a concentration of 10 uM; format: functional, Canis lupus familiaris, Purkinje fiber; summary of the method: as §1
[5] = species: Canis familiaris; assay: In vitro electrophysiological activity in canine cardiac occurred is 100 uM.; format: functional, Canis lupus familiaris, Heart
[6] = species: Canis familiaris; assay: In vitro electrophysiological evaluation in canine cardiac occurred is 100 uM.; format: functional; conditions: Canis lupus familiaris; Heart
[7] = species: Canis familiaris; assay: In vitro electrophysiological activity in canine cardiac occurred is 1 uM.; format: functional, Canis lupus familiaris, Heart
[8] = species: Canis familiaris; assay: In vitro electrophysiological evaluation in canine cardiac ventricular muscle reported as maximum % change for conduction time(CT) at 0.1-100 uM concentration range; Minimal (<10% decrease or increase inCT).; format: functional, Canis lupus familiaris, Muscle tissue
[9] = test system: Canis familiaris; assay: Conduction time was determined by intraduodenal administration of two doses of 30 mg/kg (high dose) of compound in anesthetized dogs. Value was reported for experiment 1; format: functional, Canis lupus familiaris
Summary of the method: (§2)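 Anesthetized dogs; compound given intraduodenally, generally as two doses, the second a cumulative (high) dose. LV functional refractory period and conduction time measured 15, 30 and 45 min after dosing; heart rate and blood pressure measured during nonpacing intervals. Values are % change from control, given per individual animal. Active if FRP or CT prolonged by ≥12%.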

[10] = species: Canis familiaris; assay: In vitro electrophysiological evaluation in canine cardiac occurred is 100 uM; format: functional; conditions: Canis lupus familiaris; Heart
[11] = test system: Canis familiaris; assay: Heart rate was determined by intraduodenal administration of two dosages of 24 mg/kg of compound in anesthetized dogs. Value was reported for experiment 2; format: functional, Canis lupus familiaris; summary of the method: as §2
[12] = test system: Canis familiaris; assay: Conduction time was determined by intraduodenal administration of two doses of 24 mg/kg (high dose) of compound in anesthetized dogs. Value was reported for experiment 2; format: functional, Canis lupus familiaris; summary of the method: as §2
[13] = test system: Canis familiaris; assay: Mean arterial blood pressure was determined by intraduodenal administration of two dosages of 24 mg/kg of compound in anesthetized dogs. Value was reported for experiment 2; format: functional, Canis lupus familiaris
[14] = test system: Canis familiaris; assay: Left ventricular refractory period was determined by intraduodenal administration of two doses of 24 mg/kg (high dose) of compound in anesthetized dogs. Value was reported for experiment 2; format: functional, Canis lupus familiaris, Cardiac ventricle
[15] = species: Canis familiaris; assay: (§3) In vitro electrophysiological activity in canine cardiac occurred is 10 uM; format: functional, Canis lupus familiaris, Heart
[16] = species: Canis familiaris; assay: In vitro electrophysiological evaluation in canine cardiac ventricular muscle reported as maximum % change for functional refractory period (FRP) at 0.1-100 uM concentration range; concentration at which it occurred is 100 uM.; parameters: species or system Canis lupus familiaris, Muscle tissue
Summary of the method: (§4)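 Canine right ventricle and papillary muscle strips in oxygenated Tyrode's solution, fitted with stimulating and recording electrodes. The extra-stimulus conduction-interval method was adapted for in vitro use. FRP and CT were read from a conduction-interval curve before and after various compound concentrations, and expressed as percent change from control. Compounds were taken from 10 mM deionized-water stock into Tyrode's. Each strip was used once as its own control.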

[17] = species: Canis familiaris; assay: In vitro electrophysiological evaluation in canine cardiac Purkinje fibres reported as percent change Vmax at 10 uM at concentration range of 1-100 uM.; format: functional; conditions: Canis lupus familiaris, Purkinje fiber; summary of the method: as §1
[18] = species: Canis familiaris; assay: In vitro electrophysiological evaluation in canine cardiac ventricular muscle reported as maximum % change for conduction time(CT) at 0.1-100 uM concentration range; Minimal (<10% decrease or increase in CT).; format: functional, Canis lupus familiaris, Muscle tissue; summary of the method: as §4
[19] = test system: Canis familiaris; assay: Heart rate was determined by intraduodenal administration of two doses of 10 mg/kg (low dose) of compound in anesthetized dogs. Value was reported for experiment 1; format: functional, Canis lupus familiaris; summary of the method: as §2
[20] = species: Canis familiaris; assay: In vitro electrophysiological evaluation in canine cardiac ventricular muscle reported as % change for the functional refractory period (FRP) at 10 uM at concentration range of 0.1-100 uM; parameters: species or system Canis lupus familiaris, Muscle tissue; summary of the method: as §4
[21] = species: Canis familiaris; assay: In vitro electrophysiological evaluation in canine cardiac Purkinje fibres reported as percent change Vmax at 10 uM at concentration range of 1-100 uM; Minimal (<10% decrease or increase in V max).; format: functional; conditions: Canis lupus familiaris, Purkinje fiber; summary of the method: as §1
[22] = species: Canis familiaris; assay: as §3; format: functional, Canis lupus familiaris, Heart; remark: listed apart in the source
[23] = test system: Canis familiaris; assay: Mean arterial blood pressure was determined by intraduodenal administration of two dosages of 10 mg/kg of compound in anesthetized dogs. Value was reported for experiment 2; format: functional, Canis lupus familiaris
Summary of the method: (§5)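 Anesthetized dogs received two intraduodenal doses, the second cumulative (low dose/high dose). Left ventricular FRP and CT were measured 15, 30 and 45 min after dosing. Heart rate and mean blood pressure were taken during nonpacing intervals. Values are percent change from control. The vehicle was 5% dextrose in water/tragacanth. Activity was defined as ≥12% prolongation of FRP or CT.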

[24] = test system: Canis familiaris; assay: Mean arterial blood pressure was determined by intraduodenal administration of two dosages of 10 mg/kg of compound in anesthetized dogs. Value was reported for experiment 1; format: functional, Canis lupus familiaris; summary of the method: as §5
[25] = species: Canis familiaris; assay: In vitro electrophysiological evaluation in canine cardiac Purkinje fibres reported as maximum percent change Vmax concentration range of 1-100 uM; Minimal (<10% decrease or increase in V max).; format: functional; conditions: Canis lupus familiaris; Purkinje fiber; summary of the method: as §1
[26] = test system: Canis familiaris; assay: Left ventricular refractory period was determined by intraduodenal administration of two doses of 10 mg/kg (low dose) of compound in anesthetized dogs. Value was reported for experiment 1; format: functional, Canis lupus familiaris, Cardiac ventricle
[27] = test system: Canis familiaris; assay: Heart rate was determined by intraduodenal administration of two dosages of 30 mg/kg of compound in anesthetized dogs. Value was reported for experiment 1; format: functional, Canis lupus familiaris; summary of the method: as §2
[28] = test system: Canis familiaris; assay: Left ventricular refractory period was determined by intraduodenal administration of two doses of 10 mg/kg (low dose) of compound in anesthetized dogs. Value was reported for experiment 2; format: functional, Canis lupus familiaris, Cardiac ventricle
[29] = test system: Canis familiaris; assay: Conduction time was determined by intraduodenal administration of two doses of 10 mg/kg (low dose) of compound in anesthetized dogs. Value was reported for experiment 2; format: functional, Canis lupus familiaris; summary of the method: as §2
[30] = test system: Canis familiaris; assay: Left ventricular refractory period was determined by intraduodenal administration two doses of 30 mg/kg (high dose) of compound in anesthetized dogs. Value was reported for experiment 1; format: functional, Canis lupus familiaris, Cardiac ventricle
[31] = test system: Canis familiaris; assay: Mean arterial blood pressure was determined by intraduodenal administration of two dosages of 30 mg/kg of compound in anesthetized dogs. Value was reported for experiment 1; format: functional, Canis lupus familiaris; summary of the method: as §5
[32] = test system: Canis familiaris; assay: Heart rate was determined by intraduodenal administration of two dosages of 10 mg/kg of compound in anesthetized dogs. Value was reported for experiment 2; format: functional, Canis lupus familiaris; summary of the method: as §2
[33] = test system: Canis familiaris; assay: Conduction time was determined by intraduodenal administration of two doses of 10 mg/kg (low dose) of compound in anesthetized dogs. Value was reported for experiment 1; format: functional, Canis lupus familiaris; summary of the method: as §2
[34] = species: Canis familiaris; assay: In vitro electrophysiological evaluation in canine cardiac Purkinje fibres reported as % change for action potential duration at 1-100 uM concentration range; format: functional, Canis lupus familiaris, Purkinje fiber; summary of the method: as §1
[35] = species: Canis familiaris; assay: In vitro electrophysiological activity in canine cardiac occurred is 100 uM; format: functional, Canis lupus familiaris, Heart
[36] = species: Canis familiaris; assay: In vitro electrophysiological evaluation in canine cardiac ventricular muscle reported as % change for conduction time(CT) at 10 uM at 0.1-100 uM concentration range; Minimal (<10% decrease or increase in CT).; format: functional, Canis lupus familiaris, Muscle tissue

CCN(CC)CCNC(=O)c1ccc(N)cc1.Cl [PROCAINAMIDE HYDROCHLORIDE]
Vmax [1]: < 10%
CT [2]: <10%
APD95 [3]: -1% and 0%
APD95 [4]: -4%
APD95 [5]: -8% and 3%
Vmax [6]: -14% and -10% (2×)
APD95 [7]: -7%
CT [8]: <10%

Cl.O=C(CCC1C(=O)C2CCN1CC2)c1ccc([N+](=O)[O-])cc1 (configuration not stated)
CT [9]: 2%
Vmax [10]: -23%
HR [11]: -40%
CT [12]: 11%
Mean blood pressure [13]: -1%
LV FRP [14]: 19%
APD95 [15]: 53%
FRP [16]: 25% and 22%
Vmax [17]: -17%
CT [18]: <10%
HR [19]: -23%
FRP [20]: 15% and 17%
Vmax [21]: < 10%
APD95 [22]: 36% and 25%
Mean blood pressure [23]: -10%
Mean blood pressure [24]: -11%
APD95 [4]: 36%
Vmax [25]: < 10%
LV FRP [26]: 14%
HR [27]: -31%
LV FRP [28]: 16%
CT [29]: 6%
LV FRP [30]: 15%
Mean blood pressure [31]: -21%
HR [32]: -35%
CT [33]: -1%
APD95 [34]: 53% and 25%
APD95 [35]: 13% and -10%
CT [36]: <10%

From ChEMBL document CHEMBL1123566, “Synthesis and cardiac electrophysiological activity of 2- and 3-[(substituted phenyl)alkyl]quinuclidines. Structure-activity relationships” (1987)
